In the library only some 1.9% were active in any assay of this set; here they are far more common.
CHRM5 PAM – CHRM5 positive allosteric modulation. activation, % at 3 µM. actives 0.3% (n = 360,000). CHO-K1 hM5, Fluo-8 calcium, ACh EC20 PAM; 0% = ACh EC20, 100% = ACh EC100;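 active = activation above the run cutoff, the mean activation of all test compounds plus 3 SD, cut at about 18% in these data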
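Probe or stimulus: acetylcholine, EC20 level; Assay system: human M5 receptor in CHO-K1 cells; Schedule: compound preincubation 140 s before EC20 acetylcholine addition; Technique: intracellular calcium via Fluo-8 fluorescence; Dosing: single-point, 3 µM nominal; Read-out basis: percent activation from peak-over-basal fluorescence ratio, scaled EC20-to-EC100 acetylcholine; Repeats: one well per compound, no replicates.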
CHRM5 agonist – CHRM5 agonism in calcium assay; CHO-K1 hM5 cells, Fluo-8 calcium fluorescence; 0% DMSO wells, 100% maximal acetylcholine response; actives 0.19% (n = 360,000); P08912; AID 624037; activation, % at 3 µM;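 active = activation above the run's mean over test compounds plus 3 SD, cut at about 23% in these data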;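 note: signal is peak over basal fluorescence ratio across the kinetic read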
CHRM4 antagonist – antagonists of human muscarinic M4 receptor (CHRM4); P08173; actives 0.73% (n = 360,000); CHO-hM4 cells, ACh EC80, Fluo-8 calcium fluorescence; AID 624125; inhibition, % at 3 µM;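 active = inhibition above its plate's cutoff, the mean inhibition of sample wells plus 3 SD, cut at about 27% in these data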;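 note: 0% = acetylcholine EC80 with DMSO and 100% = DMSO without agonist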
Target sequence (P08173 whole entry, looked up): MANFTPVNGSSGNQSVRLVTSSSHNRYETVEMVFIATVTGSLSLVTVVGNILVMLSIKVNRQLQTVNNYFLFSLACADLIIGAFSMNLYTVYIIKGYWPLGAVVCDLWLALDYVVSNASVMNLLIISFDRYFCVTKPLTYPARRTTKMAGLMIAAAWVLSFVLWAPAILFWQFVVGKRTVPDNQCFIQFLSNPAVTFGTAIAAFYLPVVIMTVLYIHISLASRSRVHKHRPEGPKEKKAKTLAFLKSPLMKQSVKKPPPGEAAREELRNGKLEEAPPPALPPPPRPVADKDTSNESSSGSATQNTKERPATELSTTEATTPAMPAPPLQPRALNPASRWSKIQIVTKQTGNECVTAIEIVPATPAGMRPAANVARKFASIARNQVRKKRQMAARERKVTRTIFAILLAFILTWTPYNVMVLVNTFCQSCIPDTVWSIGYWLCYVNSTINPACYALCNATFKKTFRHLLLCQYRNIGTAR
M4 PAM – CHRM4 positive allosteric modulation; CHO-K1 hM4/Gqi5, Fluo-8 calcium fluorescence, ACh EC20; 0% = ACh EC20, 100% = maximal ACh; P08173; actives 0.4% (n = 360,000); activation, % at 3 µM;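 active = activation above its plate's cutoff, the mean activation of sample wells plus 3 SD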
M5 antag – blocks acetylcholine activation of human M5 receptor | actives 0.59% (n = 360,000) | inhibition, % at 3 µM | CHO-hM5 cells, Fluo-8 calcium fluorescence, ACh EC80 | AID 624040;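 active = inhibition above a per-plate cutoff, the mean of that plate's test compounds plus 3 SD, cut at about 27% in these data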;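 note: 0% = acetylcholine EC80 with DMSO and 100% = DMSO without agonist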
M4 ag – agonists of human muscarinic M4 receptor (CHRM4); CHO-K1 hM4/Gqi5, Fluo-8 calcium fluorescence; vehicle 0%, full acetylcholine response 100%; activation, % at 3 µM; actives 0.14% (n = 360,000); AID 624127;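 active = activation above the run mean over all test wells plus 3 SD, cut at about 32% in these data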;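 note: peak over basal fluorescence ratio per well then scaled between controls; 0% = DMSO wells and 100% = acetylcholine at EC100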
* hit, by the source's call; . = no result shown; ! = repeats disagree.

SMILES	CHRM5 PAM	CHRM5 agonist	CHRM4 antagonist	M4 PAM	M5 antag	M4 ag
CCN(CC)c1ccc(/C=C2\C(=O)NC(=S)N(c3ccc(OC)cc3OC)C2=O)o1	-11	34*	10	-5	3	17
C[C@@H]1O[C@@H](O[C@H]2C[C@@H](O)[C@]3(CO)[C@H]4[C@H](O)C[C@]5(C)[C@@H](C6COC(=O)C6)CC[C@]5(O)[C@@H]4CC[C@]3(O)C2)[C@H](O)[C@H](O)[C@H]1O (stereo partly drawn)	-7	0	34*	-15	-5	1
Nc1nc(N)c2cnnn2n1	8	1	-6	16	0	3
C=CCn1c(O)c(C=NC2CCN(Cc3ccccc3)CC2)c(=O)[nH]c1=O	-2	-8	-7	12*	5	1
CC(C)(C)c1ccc(CSc2cnn(C(C)(C)C)c(=O)c2Cl)cc1	-12	12	11	-4	28*	12
O=C(Cc1ccccc1)Oc1cccc(N2C(=O)CCC2=O)c1	-5	5	1	-3	-1	0
C[C@H]1OC[C@@H](C[N+](C)(C)C)O1	-12	107*	73*	-19	96*	98*
Cc1c(N=Cc2c(O)n(CCc3ccccc3)c(=O)[nH]c2=O)c(=O)n(-c2ccccc2)n1C	-5	-6	-3	-7	4	2
O=C(NCC1=C(c2cccc3ccccc23)C[C@@H]2CC[C@H]1N2Cc1ccco1)c1ccc([N+](=O)[O-])cc1	-6	-3	8	-8	9	3
Oc1ccccc1-[n+]1c(-c2ccccc2)cc(-c2ccccc2)cc1-c1ccccc1	-13	-11	28*	-18	11	3
COC(=O)C1=C(c2cccc(OCc3ccccc3)c2)C[C@@H]2CC[C@H]1N2C(=O)NCCOc1ccccc1	4	0	-1	5	9	1
Cc1ccc(C2C(=O)NC(=O)NC2=O)cc1	4	-1	-3	3	11	1
C#CC[N+]1(C)[C@@H]2CC(OC(=O)C(CO)c3ccccc3)C[C@H]1C(O)C2 (stereo partly drawn)	-22	-9	98*	-16	98*	0
COc1cccc(CNC2CN3CCC2CC3)c1OC (stereo not drawn)	-24	-6	25	-11	60*	2
CCN1CCN(Cc2cc(Br)cc(OC)c2O)CC1	-19	-13	39*	-26	2	2
COC(=O)C1=C(c2ccc(Cl)c(C(F)(F)F)c2)C[C@@H]2CC[C@H]1N2C(=O)NCCOc1ccccc1Cl	-1	3	-2	-4	-4	1
C[N+]1(C)C2CC(OC(=O)C(CO)c3ccccc3)CC1C1OC12 (stereo not drawn)	-18	-1	.	.	99*	.
COP(=O)(OC)C(Nc1ccccc1)c1ccccc1 (stereo not drawn)	-8	-11	13	-11	13	0
CN1CCCC1C(O)(c1ccccc1)c1ccccc1 (stereo not drawn)	-20	-6	1	-3	7	1
CC(C)(C)c1cc(OC(=O)Cc2ccccc2)ccc1O	19*	0	-3	-4	-5	-1
C[n+]1ccc(-c2cc[n+](C)cc2)cc1	-1	61*!	0	2	-3	0
CSCCC(c1nnnn1C1CCCCC1)N1CCC2(CC1)C(=O)NCN2c1ccccc1 (stereo not drawn)	5	2	-9	4	8	2
O=C1NC(=O)N(c2ccccc2)C(=O)/C1=C/c1ccc(Sc2ccccc2)o1	6	2	-1	6	-1	3
COC(=O)C1=C(c2ccc(S(C)(=O)=O)cc2)C[C@@H]2CC[C@H]1N2C	5	3	-9	1	-3	2
O=C(c1cccs1)C1CN2CCC1CC2 (stereo not drawn)	-13	-7	-1	-16	13	0
SMILES	CHRM5 PAM	CHRM5 agonist	CHRM4 antagonist	M4 PAM	M5 antag	M4 ag
CCOC(=O)[C@]12Cc3c(cc(OC)c(OC)c3OC)[C@H]1N(C)C(=O)c1cc(OC)ccc12	7	8	-7	8	-4	2
N#CC1=C(N)Oc2c(c(=O)oc3ccccc23)C1c1cccnc1 (stereo not drawn)	20*	-3	0	13	-11	-1
Cc1cc(OCC(=O)N2CCC(C(N)=O)CC2)c2c3c(c(=O)oc2c1)CCCC3	-4	2	-23	11	-2	1
C[N+]1(C)[C@@H]2CC(OC(=O)[C@H](CO)c3ccccc3)C[C@H]1[C@@H]1O[C@@H]12 (stereo partly drawn)	-18	-1	.	.	98*	.
C[C@H](NC(=O)CCC(=O)N1C[C@H]2C[C@H](C1)c1cccc(=O)n1C2)c1ccccc1	-2	0	-14	10	4	0
NC(Cc1ccccc1Cl)c1nn[nH]n1 (stereo not drawn)	-6	1	-3	1	6	0
C[N+]1(C)C2CCC1CC(OC(=O)C(CO)c1ccccc1)C2 (stereo not drawn)	-16	-10	98*	-26	99*	2
C[N+]1(C)C2CCC1CC(OC(=O)c1ccccc1)C2 (stereo not drawn)	-22	-18	-3	-23	6	0
CCOC(=O)c1ccc(NC(=O)N2C[C@@H]3C[C@@H](C2)c2cccc(=O)n2C3)cc1	-9	-1	69*	-14	3	0
Nc1ccccc1-[n+]1c(-c2ccccc2)cc(-c2ccccc2)cc1-c1ccccc1	-12	-20	23	-22	5	0
O=C(/C=C/c1c[nH]c2ccccc12)c1c(O)n(CCc2ccccc2)c(=O)[nH]c1=O	-5	6	-4	0	-8	2
CCCC(CCC)C(=O)OC[N+](C)(C)CCOC(=O)C(O)(c1ccccc1)C1CCCC1 (stereo not drawn)	-19	-11	97*	-20	99*	1
CC(C)C1CN1CC(O)Cn1ccnc1[N+](=O)[O-] (stereo not drawn)	0	0	-6	6	-3	1
CCOC(=O)C(O)(c1ccc(NC(=S)NC(=O)c2ccc(Cl)cc2Cl)c(C)c1)C(F)(F)F (stereo not drawn)	-14	23	31*	-28	37*	40*
Cc1nc(SCc2c(Cl)cccc2Cl)nc(OC(=O)N(C)C)c1C	2	0	6	34*	0	3
COc1ccc(C(=O)C2CCCN(Cc3cnc(C)s3)C2)cc1OC (stereo not drawn)	-3	-10	5	-11	-3	1

Compound activity: PubChem BioAssay, The Scripps Research Institute Molecular Screening Center
